A selection: hits, their analogues and other compounds. The true share with any hit is near 3.5%.
STAT1 activator: increases IFN-gamma driven STAT1 reporter signal; NIH 3T3 STAT1-luciferase reporter, luminescence; 100% = IFN-gamma alone, no compound; activation (% of control), % at 5.5 µM; actives 2.6% (n = 200,000);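 active = activation above the screen-wide mean activation plus 3 SD, cut at about 130% in these data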
Pf gametocyte: kills late stage P. falciparum gametocytes | actives 0.065% (n = 150,000) | inhibition, % at 10.9 µM | P. falciparum stage V gametocytes, ATP luminescence, 24 h;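 active = inhibition above the mean plus 3 SD of compounds within the control limits, set per campaign, cut at about 38% in these data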
FLuc stim CS: affects firefly luciferase, flagging false hits in luciferase stimulation screens. 200,000 tested, under 10 active. ATPlite luciferase biochemical, luminescence, 10 min; 0 = ATP-free wells, 1 = DMSO control. activation factor at 10 µM. P08659. AID 1027;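 active = luciferase activation factor, scaled between plate controls, of at least 2 with compound at 10 µM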
Target sequence (P08659 whole entry, looked up): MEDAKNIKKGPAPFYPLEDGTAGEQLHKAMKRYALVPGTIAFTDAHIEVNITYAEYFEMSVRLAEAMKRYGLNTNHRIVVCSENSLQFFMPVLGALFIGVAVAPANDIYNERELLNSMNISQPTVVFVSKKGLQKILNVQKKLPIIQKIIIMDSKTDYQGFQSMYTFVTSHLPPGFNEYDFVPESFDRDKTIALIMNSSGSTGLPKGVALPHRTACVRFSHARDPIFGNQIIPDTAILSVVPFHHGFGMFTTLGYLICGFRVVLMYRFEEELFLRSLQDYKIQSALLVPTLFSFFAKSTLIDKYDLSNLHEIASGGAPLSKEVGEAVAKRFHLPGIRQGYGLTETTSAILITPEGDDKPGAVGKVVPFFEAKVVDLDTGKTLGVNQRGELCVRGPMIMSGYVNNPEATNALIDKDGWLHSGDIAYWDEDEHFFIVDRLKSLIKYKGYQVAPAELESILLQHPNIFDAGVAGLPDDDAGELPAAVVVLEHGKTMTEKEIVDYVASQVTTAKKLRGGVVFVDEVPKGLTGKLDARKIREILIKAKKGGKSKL
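Assay system: Luciferase/luciferin reagent mix; Medium: PBS as buffer for the ATP substrate; Dosing: test compounds dosed from 2 mM stocks in 100% DMSO; Times: 10 min, room temperature; Signal: luminescence from luciferase reaction; Read-out: luciferase activation; Controls: No-ATP low control, compound-free enzyme-plus-ATP high control.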
NF-kB neuron act: compounds increasing NF-kB expression in human neuronal cells; NF-kB reporter expression; active compounds read high; fold change at 12.5 µM; actives 1.6% (n = 190,000); AID 1239; in the data active = fold change above about 3.3
FLuc inh counter: Photinus pyralis luciferase inhibition counter-screen; P08659; actives 1.5% (n = 200,000); inhibition, % at 10 µM; ATPLite firefly luciferase biochemical luminescence, 10 min;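 active = inhibition above about 50% when tested at 10 µM, limit read from the data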
APP 5'UTR act: activates APP 5'UTR luciferase reporter. SH-SY5Y APP 5'UTR luciferase reporter, luminescence; zero percent = DMSO vehicle wells. activation, % at 2 µM. actives 1% (n = 190,000). AID 1276;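 active = activation above a set limit, based on mean plus 3 SD of controls, cut at about 140% in these data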
STAT1 activ conf: STAT1 activation, confirmation assay; shares compounds with STAT1 activator; NIH 3T3 STAT1-luciferase reporter, IFN-gamma potentiation, luminescence; 100% = IFN-gamma EC80 alone, no compound; activation (% of control), % at 5.7 µM; actives 97% (n = 1,200);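 active = activation above a set limit carried over from the earlier primary STAT1 screen, cut at about 140% in these data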
NFkB act: counter-screen for STAT1 activators: NF-kappaB activation; actives 43% (n = 1,200); shares compounds with STAT1 activator; HEK293T NF-kB luciferase reporter, TNF-alpha stimulated, luminescence; 100% = TNF-alpha with vehicle only; AID 1306; activation (% of control), % at 5.7 µM;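 active = activation above the mean of solvent-only control wells plus 3 SD, set per campaign, cut at about 130% in these data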;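 note: TNF-alpha given at a submaximal dose yielding about 80% of full reporter signal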
STAT3 act 2: counter-screen for STAT1 activators: human STAT3 activation. shares compounds with STAT1 activator. U3A cells STAT3-luciferase reporter, IL-6, luminescence; cells lack STAT1; 100 = IL-6 alone, no compound effect. activation (% of control), % at 5.7 µM. actives 46% (n = 1,200);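 active = activation above the solvent-only control well mean plus 3 SD, set per plate batch, cut at about 110% in these data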;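 note: higher means more STAT3 reporter activation so hits are non-selective activators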
Each line names hits and unclear results; the compound was inactive in the other large screens (follow-up assays come after a bar, where shown).

CCCc1nn(C)c(C(=O)Nc2ccccc2)c1Cl	STAT1 activator 170, APP 5'UTR act 156 (no result: Pf gametocyte) | STAT1 activ conf 199 | NFkB act inactive | STAT3 act 2 inactive
Cc1cc(=O)oc2cc(NC(=O)c3cc4ccccc4o3)ccc12	none
COc1ccc(-c2ccc3ccccc3n2)cc1OC	STAT1 activator 170, NF-kB neuron act 3.3, APP 5'UTR act 143 | STAT1 activ conf 195 | NFkB act 136 | STAT3 act 2 111
CCN(CC)S(=O)(=O)c1cccc(NC(=O)CN(C)Cc2cccc(OC)c2)c1	none (no result: STAT1 activator, FLuc stim CS, NF-kB neuron act, FLuc inh counter, APP 5'UTR act)
O=C(Nc1ccc(N2CCOCC2)c(Cl)c1)c1cccc(F)c1	STAT1 activator 185, NF-kB neuron act 5.5 | STAT1 activ conf 193 | NFkB act 135 | STAT3 act 2 118
CC(=O)N1CCC(=NNC(=O)c2cccs2)CC1	STAT1 activator 160 | STAT1 activ conf inactive | NFkB act inactive | STAT3 act 2 inactive
COc1ccc(-c2ccn(-c3cccc(F)n3)n2)cc1	STAT1 activator 154, APP 5'UTR act 138 | STAT1 activ conf 178 | NFkB act inactive | STAT3 act 2 122
Cc1cc(S(=O)(=O)N2CCN(C(=O)CCC(=O)N3CCOCC3)CC2)ccc1Br	none (no result: STAT1 activator, FLuc stim CS, NF-kB neuron act, FLuc inh counter, APP 5'UTR act)
C/C(=N\OC(=O)NC1CCCCC1)c1sc(-c2ccccc2)nc1C	none
CCOC(=O)c1sc(NC(=O)Nc2ccccc2Cl)cc1C	STAT1 activator 186, NF-kB neuron act 4.2, FLuc inh counter 80, APP 5'UTR act 220 | STAT1 activ conf 295 | NFkB act inactive | STAT3 act 2 inactive
COc1ccc(/C=C2\COc3ccccc3C2=O)cc1OC	none
c1csc(CNc2ncnc3ccc(-c4ccc5c(c4)OCCO5)cc23)c1	none (no result: STAT1 activator, FLuc stim CS, NF-kB neuron act, FLuc inh counter, APP 5'UTR act)
Cc1sc(NC(=O)c2ccccc2)c(C#N)c1-c1ccccc1	STAT1 activator 166, NF-kB neuron act 4.9, APP 5'UTR act 138 (no result: Pf gametocyte) | STAT1 activ conf 200 | NFkB act 141 | STAT3 act 2 inactive
Cc1c(C(=O)N2CCc3ccccc32)oc2c1C(=O)CC(C)(C)C2	STAT1 activator 157 (no result: Pf gametocyte) | STAT1 activ conf 180 | NFkB act 134 | STAT3 act 2 113
CC(=O)NC(=S)Nc1sc2c(c1C#N)CCCCC2	STAT1 activator 167, FLuc inh counter 72 | STAT1 activ conf 186 | NFkB act inactive | STAT3 act 2 inactive
CN(C)CCN(CC1CCCN(Cc2ccccc2F)C1)C(=O)c1ccc(F)cc1 (configuration not stated)	none (no result: STAT1 activator, FLuc stim CS, NF-kB neuron act, FLuc inh counter, APP 5'UTR act)
Cc1ccc(Nc2cc(-c3ccccc3)nc3ncnn23)cc1	none (no result: STAT1 activator, FLuc stim CS, NF-kB neuron act, FLuc inh counter, APP 5'UTR act)
COC(=O)c1cc(C(=O)c2ccc(C(C)(C)C)cc2)c[nH]1	none
O=C(NC1=NCCS1)c1csc2ccccc12	STAT1 activator 152, NF-kB neuron act 6.8, FLuc inh counter 55 (no result: Pf gametocyte) | STAT1 activ conf 199 | NFkB act inactive | STAT3 act 2 118
CC(C)n1c(O)c(N=Nc2ccc(Cl)c(C(=O)O)c2)c2ccccc21	none (no result: STAT1 activator, FLuc stim CS, NF-kB neuron act, FLuc inh counter, APP 5'UTR act)
Cc1nonc1C1CCCN1C(=O)c1cc(COc2ccc(F)cc2F)on1 (configuration not stated)	STAT1 activator 168 | STAT1 activ conf 183 | NFkB act 137 | STAT3 act 2 inactive
COc1cccc(N(C(=O)c2nc3nccc(C)n3n2)c2nc3ccccc3s2)c1	STAT1 activator 173, NF-kB neuron act 6, APP 5'UTR act 190 | STAT1 activ conf 230 | NFkB act 177 | STAT3 act 2 114
O=C(N/N=C1\CCCCc2ccccc21)c1ccccn1	none
COc1ccccc1-n1nnnc1SCc1ccccc1	none
COc1ccc(-c2cc3ncc(-c4ccccc4)c(N)n3n2)cc1	STAT1 activator 156, FLuc inh counter 79, APP 5'UTR act 225 | STAT1 activ conf 198 | NFkB act inactive | STAT3 act 2 inactive
O=C(CCN1C(=O)c2cccc3cccc(c23)C1=O)Nc1ccccc1	none
COc1ccc(N=C2S/C(=C\c3cc(C)n(C)c3C)C(=O)N2CC(C)C)cc1	none (no result: Pf gametocyte)
S=C(c1ccc(-c2ccc(Br)cc2)o1)N1CCCCC1	STAT1 activator 170, NF-kB neuron act 5.6, FLuc inh counter 59, APP 5'UTR act 159 | STAT1 activ conf 210 | NFkB act 145 | STAT3 act 2 114
Nc1c(C(=O)O)cnc2c(-c3ccc(Cl)cc3)cnn12	STAT1 activator 194.0, NF-kB neuron act 4.93, FLuc inh counter 58.4 | STAT1 activ conf 219.3 | NFkB act inactive | STAT3 act 2 152.1
O=C1CN(S(=O)(=O)c2ccccc2C(F)(F)F)CCN1	none
O=C(Nc1ncc(Cc2ccccc2Cl)s1)C1CCCO1 (configuration not stated)	STAT1 activator 151, NF-kB neuron act 3.9 (no result: Pf gametocyte) | STAT1 activ conf 166 | NFkB act 134 | STAT3 act 2 149
N#CC1CC(c2ccccc2)=NN1c1ccccc1[N+](=O)[O-] (configuration not stated)	STAT1 activator 156 | STAT1 activ conf 155 | NFkB act inactive | STAT3 act 2 124
Cc1ccc(Cc2cnc(NC(=O)C3=NCCN3)s2)cc1	none
CCC(=O)Nc1cccc(NC(=S)NC(=O)c2ccccc2)c1	STAT1 activator 151 | STAT1 activ conf 162 | NFkB act inactive | STAT3 act 2 114
CC1CN(C2=NC(=O)/C(=C3/C(=O)N(Cc4ccc(F)cc4)c4ccccc43)S2)CC(C)O1 (configuration not stated)	none (no result: STAT1 activator, FLuc stim CS, NF-kB neuron act, FLuc inh counter, APP 5'UTR act)
CCC(=O)Nc1cccc(NC(=S)NC(=O)c2cc3ccccc3o2)c1	STAT1 activator 157, APP 5'UTR act 153 | STAT1 activ conf 235 | NFkB act inactive | STAT3 act 2 111
Clc1ccc(-c2cnn3c(-c4ccncc4)ccnc23)cc1	STAT1 activator 156.9, NF-kB neuron act 3.59, FLuc inh counter 67.9, APP 5'UTR act 221.2 (no result: Pf gametocyte) | STAT1 activ conf 236.7 | NFkB act inactive | STAT3 act 2 inactive
Cn1c(N)c(C(=O)Nc2ccccc2F)sc1=S	none (no result: STAT1 activator, FLuc stim CS, NF-kB neuron act, FLuc inh counter, APP 5'UTR act)
Cc1nc2c(-c3ccccc3)c(C)nn2c(N)c1-c1ccccc1	STAT1 activator 158.9, FLuc inh counter 67.9, APP 5'UTR act 198.8 (no result: Pf gametocyte) | STAT1 activ conf 206.2 | NFkB act 141.1 | STAT3 act 2 inactive
Cc1ccc(NC(=O)Cn2cccc2)c(Br)c1	none (no result: Pf gametocyte)
CC(C)=CCN1CCN(Cc2cn(C(C)C)c3ccccc23)CC1CCO (configuration not stated)	none (no result: STAT1 activator, FLuc stim CS, NF-kB neuron act, FLuc inh counter, APP 5'UTR act)
Cc1nn(-c2ccccc2)c(N)c1N=Nc1ccc(Cl)cc1	STAT1 activator 155, NF-kB neuron act 4.5 | STAT1 activ conf 183 | NFkB act inactive | STAT3 act 2 inactive
